Data set [1] concerns the target T1, Delta-type opioid receptor (Homo sapiens, UniProt P41143). Description: Displacement of [3H]diprenorphine from human DOR expressed in African green monkey COS1 cell membranes at 10 uM incubated for 1 hr by scintillation counting method. On the technique in general: Displacement assays read how much labelled ligand stays bound in the presence of the test substance.

Data set [2] addresses Kappa-type opioid receptor (Homo sapiens) (UniProt P41145). The settings on record: at 1 µM.
For data set [3], the target named is T1, Delta-type opioid receptor. Nature of the data set: Displacement of [3H]diprenorphine from human DOR expressed in African green monkey COS1 cell membranes at 1 uM incubated for 1 hr by scintillation counting method.
Data set [4] addresses T2, Mu-type opioid receptor (Homo sapiens, UniProt P35372). The settings on record: at 10 µM.
Data set [5] deals with T2, Mu-type opioid receptor. Conditions: at 1 µM.
Data set [6] has as its target Kappa-type opioid receptor (Homo sapiens) (UniProt P41145). The settings on record: at 10 µM.
The target of data set [7] is T1, Delta-type opioid receptor. Description: Agonist activity at human DOR expressed in African green monkey COS1 cell membranes assessed as stimulation of [35S]GTPgS binding at 20 uM by scintillation counting method. It counts as functional. The method, boiled down: (§1)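 Membranes (5 µg) from stably transfected cells expressing hMOR or hDOR were incubated 1 h at 23 °C in 50 mM Tris-HCl pH 7.3 with 5 mM MgCl₂, 100 mM NaCl, 1 mM EDTA, 30 µM GDP and 0.2 nM [35S]GTPγS. Reference opioids were used at 1 or 10 µM and test ligands at 20 or 50 µM. Nonspecific binding was taken with 10 µM GTP. Samples were filtered and counted; three experiments in triplicate.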

Data set [8] concerns the target T1, Delta-type opioid receptor. Description: Agonist activity at human DOR expressed in African green monkey COS1 cell membranes assessed as stimulation of [35S]GTPgS binding at 50 uM by scintillation counting method. The format is functional. The method, boiled down:
as §1

For data set [9], the target named is T2, Mu-type opioid receptor. Description: Antagonist activity at human MOR expressed in African green monkey COS1 cell membranes assessed as inhibition of DAMGO-induced [35S]GTPgS binding at 50 uM by scintillation counting method. It counts as functional. The method, boiled down:
(§2)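 Antagonism in [35S]GTPγS binding used 5 µg of hMOR or hDOR transfected-cell membranes, 1 h at 23 °C, in Tris-HCl pH 7.3 with MgCl₂, NaCl, EDTA, 30 µM GDP and 0.2 nM [35S]GTPγS. Test ligands at 20 or 50 µM were co-incubated with DAMGO (1 µM, MOR) or SNC80 (DOR). Read by filtration and scintillation; n=3 in triplicate.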

The target in data set [10] is T1, Delta-type opioid receptor. Description: Displacement of [3H]diprenorphine from human DOR expressed in African green monkey COS1 cell membranes incubated for 1 hr by scintillation counting method. The gist of the method:
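hDOR membranes from stably transfected cells, diluted in 50 mM Tris-HCl pH 7.4 with 1 mM EDTA, were incubated with 1 nM [3H]diprenorphine (KD 1.1 nM; Bmax 4.7 pmol/mg) and competitor (1 × 10⁻⁷ to 5 × 10⁻⁵ M) for 1 h at 23 °C. Samples were then filtered on PEI-soaked GF/B and counted by scintillation. Ki was derived from KD; three experiments in triplicate.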

In data set [11] the target is T2, Mu-type opioid receptor. Description: Antagonist activity at human MOR expressed in African green monkey COS1 cell membranes assessed as inhibition of DAMGO-induced [35S]GTPgS binding at 20 uM by scintillation counting method. The format is functional. The gist of the method: as §2
(Binding of GTPγS marks nucleotide exchange on a G protein.)

In data set [12] the target is T2, Mu-type opioid receptor. Description: Displacement of [3H]diprenorphine from human MOR expressed in African green monkey COS1 cell membranes incubated for 1 hr by scintillation counting method.
Data set [13] relates to HEK293. Nature of the data set: Toxicity in HEK293 cells assessed as reduction in cell viability at <100 uM incubated for 24 hrs by cell-titer Glo reagent based assay. Conditions: human, hek293, 24 h. The gist of the method:
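HEK-293 cells, 9000 per well, were switched to Opti-MEM and exposed to compound (0.1–100 µM) for 24 h. Viability was read as lysate ATP by CellTiter-Glo luminescence.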

Data set [14] deals with T1, Delta-type opioid receptor. Nature of the data set: Antagonist activity at human DOR expressed in African green monkey COS1 cell membranes assessed as inhibition of SNC80-induced [35S]GTPgS binding at 50 uM by scintillation counting method. It counts as functional. The method, boiled down:
as §2

The source of these data is ChEMBL document CHEMBL4152209, “Synthesis of 7β-hydroxy-8-ketone opioid derivatives with antagonist activity at mu- and delta-opioid receptors” (Eur J Med Chem, 2018).

What is called inhibition is the percentage by which the read-out fell short of the control. Usually Ki stands for the equilibrium dissociation constant of an inhibitor or competing ligand from its target.

The source made the active and inactive calls. No cut-off for these calls is given here.

T1 sequence (P41143 whole entry): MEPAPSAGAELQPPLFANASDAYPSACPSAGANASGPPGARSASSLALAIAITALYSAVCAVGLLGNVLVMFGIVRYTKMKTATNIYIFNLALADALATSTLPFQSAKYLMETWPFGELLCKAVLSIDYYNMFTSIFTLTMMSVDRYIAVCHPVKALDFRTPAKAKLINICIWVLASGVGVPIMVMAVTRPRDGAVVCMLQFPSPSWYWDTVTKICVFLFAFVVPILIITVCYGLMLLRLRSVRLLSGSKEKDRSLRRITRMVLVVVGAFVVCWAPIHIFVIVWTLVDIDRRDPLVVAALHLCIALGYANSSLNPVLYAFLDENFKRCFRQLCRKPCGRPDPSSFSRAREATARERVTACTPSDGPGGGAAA
T2 sequence (P35372 whole entry): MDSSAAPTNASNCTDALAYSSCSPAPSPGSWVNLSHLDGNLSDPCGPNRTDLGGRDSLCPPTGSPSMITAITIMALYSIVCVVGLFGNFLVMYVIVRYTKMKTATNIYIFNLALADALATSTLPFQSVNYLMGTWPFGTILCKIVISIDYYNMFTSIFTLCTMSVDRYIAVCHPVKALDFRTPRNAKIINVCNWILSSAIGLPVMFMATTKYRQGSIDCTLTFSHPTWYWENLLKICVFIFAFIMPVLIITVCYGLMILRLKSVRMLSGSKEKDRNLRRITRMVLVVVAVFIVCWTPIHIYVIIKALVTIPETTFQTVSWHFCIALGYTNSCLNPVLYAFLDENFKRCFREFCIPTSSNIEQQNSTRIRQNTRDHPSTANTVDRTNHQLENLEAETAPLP
Sequence of Kappa-type opioid receptor (Homo sapiens) (P41145 whole entry): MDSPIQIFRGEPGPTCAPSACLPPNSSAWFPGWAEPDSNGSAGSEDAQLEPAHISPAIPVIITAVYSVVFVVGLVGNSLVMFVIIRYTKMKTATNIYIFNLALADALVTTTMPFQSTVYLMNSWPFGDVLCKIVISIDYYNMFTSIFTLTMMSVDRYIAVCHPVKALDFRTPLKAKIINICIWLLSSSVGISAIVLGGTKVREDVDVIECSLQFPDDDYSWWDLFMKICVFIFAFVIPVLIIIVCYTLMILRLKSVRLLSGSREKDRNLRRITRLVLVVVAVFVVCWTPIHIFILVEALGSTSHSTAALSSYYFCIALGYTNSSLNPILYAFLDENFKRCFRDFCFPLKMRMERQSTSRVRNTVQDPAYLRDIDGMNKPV

In the case of `COC(=O)N1CC[C@]23c4c5ccc(OC(C)=O)c4O[C@H]2[C@@H](OC(C)=O)C=C[C@H]3[C@H]1C5`, the inhibition in data set [1] amounted to 9%; in data set [2], 0%; in data set [3], 1%; in [4] it was 3%; in data set [5], 1%; in [6] it was 1%.
Consider `CN1CC[C@]23c4c5ccc(O)c4O[C@H]2[C@@H](O)C=C[C@H]3[C@H]1C5`, for which the result in data set [7] and in data set [8] was Active. In addition, the inhibition in data set [1] is 63%; in [3] it was 31%.
`COC(=O)N1CC[C@]23c4c5ccc(O)c4O[C@H]2[C@@H](O)C=C[C@H]3[C@H]1C5`: the inhibition entry in [9], in data set [11] and in data set [14] was “Active” in each case. In addition, the inhibitory constant (Ki) in data set [10] fell in the range of 1690 to 2630 nM; in [12], 814 to 1720 nM. Also, the outcome in data set [7] and in data set [8] was inactive. Further, the inhibition is 59% in data set [1]; 7% in data set [2]; 21% in [3]; 58% in data set [4]; 16% in data set [5]; 27% in data set [6]. Further, the Activity entry in [13] is recorded as “Non-Toxic”.
As to `COC(=O)N1CC[C@]23c4c5ccc(OC)c4O[C@H]2[C@@H](OC)[C@H](O)C(=O)[C@H]3[C@H]1C5`, the inhibition in data set [1] stood at 19%; in data set [2], 5%; in [3], 5%; in data set [4], 5%; in data set [5] it was 5%; in data set [6] it was 0%. Further, the Activity result in [13] is reported as “Non-Toxic”.
`C[C@@H](NC(=O)[C@@H](N)Cc1ccc(O)cc1)C(=O)NCC(=O)N(C)[C@@H](Cc1ccccc1)C(=O)NCCO`: the inhibition in data set [4] amounted to 85%; in [5], 67%.
For the compound `COC(=O)N1CC[C@]23c4c5ccc(OC)c4O[C@H]2[C@@H](OC)C=C[C@H]3[C@H]1C5`, the inhibition in data set [1] was found to be 10%; in [2] it was 6%; in [3], 2%; in [4], 11%; in data set [5], 3%; in data set [6], 2%.
Regarding `Oc1ccc2c3c1O[C@H]1c4[nH]c5ccccc5c4C[C@@]4(O)[C@@H](C2)N(CC2CC2)CC[C@]314`, the inhibition in data set [1] and in [3] was 94% each time.
`COC(=O)N1CC[C@]23c4c5ccc(O)c4O[C@H]2[C@@H](O)[C@H](O)C(=O)[C@H]3[C@H]1C5`: the inhibition result in data set [9], in [11] and in [14] was “Active” in each case. The values for the Ki in [10] and in data set [12] were 1130 to 1830 nM and 1080 to 2580 nM, respectively. Also, the result in data set [7] and in [8] was inactive. Besides, the inhibition stood at 63% in [1]; 6% in [2]; 24% in [3]; 48% in [4]; 8% in data set [5]; 21% in [6]. Also, the Activity entry in [13] is listed as “Non-Toxic”.
Take `COC(=O)N1CC[C@]23c4c5ccc(OC(C)=O)c4O[C@H]2[C@@H](OC(C)=O)[C@H](O)C(=O)[C@H]3[C@H]1C5`: the inhibition in data set [1] is 51%; in data set [2] it was 4%; in data set [3], 22%; in data set [4] it was 9%; in data set [5] it was 7%; in [6] it was 8%. Moreover, the Activity result in [13] is reported as “Non-Toxic”.
